Data reported in publication PMC6349498 (Drug testing and analysis, 2018).
Like-named read-outs stand apart in the source and are kept apart here.

Experiments:
[1] = format: in vivo, human
Procedure, shortened: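 Healthy male and post-menopausal female volunteers self-dosed intranasally. Male: 100 IU (10 IU/puff, 5 puffs per nostril, alternating), then 20 IU (1 puff per nostril) after one-week washout. Female: 100 IU (50 IU/puff) compounded metered spray. Serum (male), urine and saliva were sampled baseline to 120–240 min and frozen at −80°C. Samples were C18 SPE-extracted with OT-d5 internal standard and analysed by orbitrap targeted SIM (m/z 562.25503); urine was creatinine-adjusted.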

[2] = OT stability in human serum; format: in vitro ADME; details: added to human serum; 4°C or room temperature (23°C); up to 24 hours; LCMS
Procedure, shortened: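 OT and OT-d5 were added to human serum and held at room temperature (~23°C) or 4°C for 24 h. Levels were compared with pre-incubation values. Serum (500 µL) was spiked with OT-d5, acidified with 4% phosphoric acid, then C18 SPE-purified. Quantitation was by HRAM orbitrap LCMS in positive heated ESI targeted SIM mode.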

[3] = OT stability in human urine; format: in vitro ADME; details: human urine spiked 9.9-385 ng/mL; 10°C; up to 5 days; LCMS
[4] = plasma from men and non-pregnant women; 60 minute incubation at 37°C; cited from earlier work
OT stability in water = format: physicochemical; details: spiked 9.9, 24.8, 154 and 385 ng/mL in water; 10°C; up to 5 days; LCMS
Procedure, shortened: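 Water was spiked with OT and OT-d5 at final 9.9, 24.8, 154 and 385 ng/mL and held at 10°C for variable times, matching the urine spikes. OT and OT-d5 levels were quantitated by HRAM orbitrap LCMS (positive heated ESI, targeted SIM). Means and standard deviation were reported.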

[5] = healthy volunteer, n=1, 100 IU intranasal (OxyLuv), saliva
[6] = male, human, serum, inhaled or intranasal, 100 IU

time after the peak at which levels decreased to below detection limits ([1]; 2 volunteers, 20 IU or 100 IU intranasal, serum, urine, saliva, summary) [h] | time of peak levels in serum, urine and saliva after each dose ([1]; 2 volunteers, 20 IU or 100 IU intranasal, summary over matrices) [min] | time of elimination of saliva OT to levels below LLOD ([1]; after intranasal OT, saliva, LLOD 10 pg/mL) [h] | time of peak saliva OT level ([1]; healthy volunteer, n=1, 20 IU intranasal (OxyLuv), saliva) [min] | peak saliva OT level [1, 5] | time of peak saliva OT level [1, 5] [min] | time of decrease of serum OT to baseline ([1]; healthy volunteer, n=1, 100 IU intranasal (OxyLuv), serum) [min] | time of peak urine OT excretion ([1]; healthy volunteer, n=1, 100 IU intranasal (OxyLuv), urine) [min] | Cmax [1, 6] [ng/mL] | Tmax [1, 6] [min] | Molecule | change in level compared to pre-incubation level [2] [%] | stability in urine after the initial drop [3] | OT degradation in plasma [4] | stability in water (OT stability in water)
1 to 2 | 15 to 30 | 2 to 3 | 15 | 392,000 pg/mL | 15 | ≤ 60 | 30 | 0.08 | 15 | CC[C@H](C)[C@@H]1NC(=O)[C@H](Cc2ccc(O)cc2)NC(=O)[C@@H](N)CSSC[C@@H](C(=O)N2CCC[C@H]2C(=O)N[C@@H](CC(C)C)C(=O)NCC(N)=O)NC(=O)[C@H](CC(N)=O)NC(=O)[C@H](CCC(N)=O)NC1=O [OT, Oxytocin] | < 15 | stayed at those low levels | little or no OT degradation | remained stable
 |  |  |  |  |  |  |  |  |  | OT-leucyl-d3-glycinamide-d2 [OT-d5] | < 15 | stayed at those low levels |  | remained stable
